Laboratory results taken from ChEMBL document CHEMBL4385599, “Neutral sphingomyelinase 2 inhibitors based on the 4-(1H-imidazol-2-yl)-2,6-dialkoxyphenol scaffold” (Eur J Med Chem, 2019).

What was measured:
[1] = species: Homo sapiens; assay: Selectivity index, ratio of IC50 for alkaline phosphatase (unknown origin) to IC50 for Inhibition of human recombinant nSMase expressed in HEK293 cells; format: cell-based
[2] = biological target: T1, Sphingomyelin phosphodiesterase 3 (Homo sapiens, UniProt Q9NY59); assay: Inhibition of human recombinant nSMase expressed in HEK293 cells using sphingomyelin as substrate by alkaline phosphatase, choline oxidase and horseradish peroxidase dependent H2O2 detection based fluorescence coupled assay
T1 sequence (Q9NY59 whole entry): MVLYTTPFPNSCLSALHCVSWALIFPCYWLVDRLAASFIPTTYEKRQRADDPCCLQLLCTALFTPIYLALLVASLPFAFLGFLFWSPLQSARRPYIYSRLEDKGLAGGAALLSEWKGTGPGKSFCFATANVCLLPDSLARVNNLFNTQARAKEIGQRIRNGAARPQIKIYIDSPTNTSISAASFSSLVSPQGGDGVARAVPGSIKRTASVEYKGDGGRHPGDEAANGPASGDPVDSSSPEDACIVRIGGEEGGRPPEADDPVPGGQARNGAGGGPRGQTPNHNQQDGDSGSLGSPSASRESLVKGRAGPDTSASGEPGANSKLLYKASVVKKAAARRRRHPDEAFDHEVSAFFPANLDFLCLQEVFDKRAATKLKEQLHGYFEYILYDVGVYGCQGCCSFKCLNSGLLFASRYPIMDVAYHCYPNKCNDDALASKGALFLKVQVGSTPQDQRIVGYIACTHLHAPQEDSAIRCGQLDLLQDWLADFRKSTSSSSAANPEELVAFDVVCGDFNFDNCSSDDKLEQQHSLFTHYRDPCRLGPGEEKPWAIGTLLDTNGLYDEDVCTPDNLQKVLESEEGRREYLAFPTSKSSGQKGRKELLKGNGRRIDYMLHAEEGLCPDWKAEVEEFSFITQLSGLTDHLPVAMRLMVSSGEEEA
Method in brief: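 Fluorescence-based coupled assay with human recombinant nSMase2, alkaline phosphatase and choline oxidase; IC50 values are mean ± SD of at least three experiments.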

[3] = Ratio of drug level of test compound to drug level of DPTIP in CD-1 mouse plasma at 10 mg/kg, po measured after 2 hrs by UPLC and LC-MS/MS analysis; format: ADME, organism-based; settings: in vivo
Method in brief: (§1)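 Male CD-1 mice (25–30 g), single oral gavage 10 mg/kg in 5% DMSO, 5% polysorbate 80, 90% saline; 3 mice per time point, sacrificed at 0.5 and 2 h. Cardiac blood into heparin, plasma by centrifugation; brains flash frozen. Acetonitrile extraction with losartan internal standard; quantified by UPLC–LC-MS/MS against calibration curves in naïve plasma/brain matrix.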

[4] = Metabolic stability in human liver microsomes assessed as parent compound remaining at 5 uM in presence of NADPH regenerating system measured after 1 hr by LC/MS/MS method; format: ADME, Microsome
[5] = Ratio of drug level in brain to plasma in CD-1 mouse at 10 mg/kg, po measured after 2 hrs by UPLC and LC-MS/MS analysis; format: ADME, organism-based; method in brief: as §1
[6] = Drug metabolism in CD-1 mouse assessed as (2S,3S,4S,5R,6S)-6-(4-(4,5-diisopropyl-1H-imidazol-2-yl)-2,6-dimethoxyphenoxy)-3,4,5-trihydroxytetrahydro-2H-pyran-2-carboxylic acid at 10 mg/kg, po measured after 2 hrs by UPLC and LC-MS/MS analysis; format: ADME, organism-based; settings: in vivo
[7] = Ratio of drug level of test compound to drug level of DPTIP in CD-1 mouse brain at 10 mg/kg, po measured after 2 hrs by UPLC and LC-MS/MS analysis; format: ADME, organism-based; settings: in vivo; method in brief: as §1
[8] = Metabolic stability in human liver microsomes assessed as parent compound remaining in presence of UDPGA at 5 uM measured after 1 hr by LC/MS/MS method; format: ADME, Microsome
Method in brief: (§2)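 Glucuronidation: compound in 50 mM Tris-HCl pH 7.5 with microsomes 0.5 mg/mL, 8 mM MgCl2, 25 μg/mL alamethicin, preincubated at 37 °C; started with UDPGA 2 mM final, triplicate; 60 min; quenched with cold acetonitrile plus internal standard; parent remaining by LC/MS/MS; cofactor-free controls.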

[9] = Metabolic stability in mouse liver microsomes assessed as parent compound remaining in presence of UDPGA at 5 uM measured after 1 hr by LC/MS/MS method; format: ADME, Microsome; method in brief: as §2
[10] = Selectivity index, ratio of IC50 for horseradish peroxidase to IC50 for Inhibition of human recombinant nSMase expressed in HEK293 cells; format: cell-based
[11] = Metabolic stability in mouse liver microsomes assessed as parent compound remaining at 5 uM in presence of NADPH regenerating system measured after 1 hr by LC/MS/MS method; format: ADME, Microsome
[12] = Ratio of drug level of test compound to drug level of DPTIP in CD-1 mouse plasma at 10 mg/kg, po measured after 0.5 hrs by UPLC and LC-MS/MS analysis; format: ADME, organism-based; settings: in vivo; method in brief: as §1
[13] = species: Homo sapiens; assay: Selectivity index, ratio of IC50 for choline oxidase (unknown origin) to IC50 for Inhibition of human recombinant nSMase expressed in HEK293 cells; format: cell-based

COc1cc(-c2nc(C(C)C)c(C(C)C)[nH]2)cc(OC)c1O
Ratio IC50 [1]: > 5
IC50 [2]: 90 nM
Ratio [3]: 6
Stability [4]: > 95%
BPR [5]: 9%
Drug metabolism [6]: Metabolite_Detected
Ratio [7]: 3
Stability [8]: 32%
Stability [9]: 14%
Ratio IC50 [10]: > 5
Stability [11]: 82%
Ratio [12]: 3
Ratio IC50 [13]: > 5
